Assay results reported in ChEMBL document CHEMBL1126221, “Antimitotic agents: structure-activity studies with some pyridine derivatives” (J Med Chem, 1992).

How the values were obtained:
P388 [1] = experiment: Compound was evaluated for antitumor activity against mice implanted with lymphatic leukemia P388 cells (10e6 tumor cells) after intraperitoneal administration of 200 mg/kg per injection (1-5 days); assay type: functional; details: Mus musculus, P388, ip
Summary of the method: (§1)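 Mice implanted ip with 10⁶ lymphocytic leukemia P388 cells; drug given ip on days 1-5. Read-out is % increase in life span (% ILS) versus untreated controls, reported at the highest nontoxic dose tested.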

L1210 [2] = experiment: Concentration required to inhibit proliferation of cultured lymphoid leukemia L1210 cells to 50% growth over 48 hours; assay type: functional, cell-based; details: Mus musculus, L1210, 48 h
Summary of the method: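 Cultured lymphoid leukemia L1210 cells were exposed to agent for 48 h. IC50 is the micromolar concentration that holds proliferation to 50% growth.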

P388 [3] = experiment: Compound was evaluated for antitumor activity against mice implanted with lymphatic leukemia P388 cells (10e6 tumor cells) after intraperitoneal administration of 200 mg/kg per injection; assay type: functional; details: Mus musculus, P388, ip
HEp-2 = experiment: Compound's concentration required to inhibit proliferation of cultured HEP-2 cells to 50% growth during 48 hours.; assay type: functional, cell-based; details: Homo sapiens, HEp-2, 48 h
L1210 [4] = experiment: Compound was evaluated for antitumor activity against mice implanted with lymphatic leukemia L1210 cells (10e6 tumor cells) after intraperitoneal administration of 200 mg/kg per injection (1-15 days); details: Mus musculus, L1210, ip
[5] = Compound's concentration required to inhibit proliferation of cultured KB cells to 50% growth during 48 hours.; assay type: functional, cell-based; details: Homo sapiens
P388 [6] = experiment: Compound was evaluated for antitumor activity against mice implanted with lymphatic leukemia P388 cells (10e6 tumor cells) after intraperitoneal administration of 100 mg/kg per injection (1-5 days); assay type: functional; details: Mus musculus, P388, ip; summary of the method: as §1
P388 [7] = experiment: Compound was evaluated for antitumor activity against mice implanted with lymphatic leukemia P388 cells (10e6 tumor cells) after intraperitoneal administration of 2 mg/kg per injection (1-5 days); assay type: functional; details: Mus musculus, P388, ip; summary of the method: as §1
P388 [8] = experiment: Compound was evaluated for antitumor activity against mice implanted with lymphatic leukemia P388 cells (10e6 tumor cells) after intraperitoneal administration of 200 mg/kg per injection (highest dose tested); assay type: functional; details: Mus musculus, P388, ip
Summary of the method: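 Mice implanted ip with 10⁶ P388 leukemia cells and treated ip on days 1-5. % increase in life span is reported at the highest dose tested.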

L1210 [9] = experiment: Effect on the mitosis of cultured L1210 cells measured in metaphase at 12 hours and 100 uM concentration; assay type: functional, Mus musculus
Summary of the method: (§2)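 Cultured L1210 cells were exposed for 12 h to 0, 3, 10, 30, 50 or 100 μM agent. Read-out was the percentage of cells in metaphase.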

L1210 [10] = experiment: Effect on the mitosis of cultured L1210 cells measured in metaphase at 12 hours and 30 uM concentration; assay type: functional, Mus musculus; summary of the method: as §2
L1210 [11] = experiment: Effect on the mitosis of cultured L1210 cells measured in metaphase at 12 hours and 50 uM concentration; assay type: functional, Mus musculus; summary of the method: as §2
L1210 [12] = experiment: Effect on the mitosis of cultured L1210 cells measured in metaphase at 12 hours and 10 uM concentration; assay type: functional, Mus musculus; summary of the method: as §2
L1210 [13] = experiment: Effect on the mitosis of cultured L1210 cells measured in metaphase at 12 hours and 0 uM concentration; assay type: functional, Mus musculus; summary of the method: as §2
L1210 [14] = experiment: Effect on the mitosis of cultured L1210 cells measured in metaphase at 12 hours and 3 uM concentration; assay type: functional, Mus musculus; summary of the method: as §2

Compound | IC50 (L1210 [2]) [µM] | other results
CCOC(=O)Nc1cc(N[C@H](C)[C@@H](O)c2ccccc2)c([N+](=O)[O-])c(N)n1 | 31 | ILS at 200 mg/kg (P388 [1]): 0%
CCCCC(Nc1cc(NC(=O)OCC)nc(N)c1[N+](=O)[O-])C(C)O (stereo unspecified) | 56 | 
CCOC(=O)Nc1cc(N[C@@H](C)C(=O)c2ccc(O)cc2)c([N+](=O)[O-])c(N)n1 | 24 | 
CCCCC(Nc1cc(NC(=O)OCC)nc(N)c1[N+](=O)[O-])C(C)=O (stereo unspecified) | 31 | 
CCOC(=O)Nc1cc(NC(CC)C(O)c2ccccc2)c([N+](=O)[O-])c(N)n1 (stereo unspecified) | 22 | 
CCOC(=O)Nc1cc(NC(C)C(O)c2ccc3c(c2)OCO3)c([N+](=O)[O-])c(N)n1 (stereo unspecified) | 21 | 
CCOC(=O)Nc1cc(N/N=C/c2ccccc2)c(N)c(N)n1 |  | ILS at 200 mg/kg (P388 [3]): 3%
CCOC(=O)Nc1cc(N[C@H](C)C(=O)c2ccc(O)cc2)c([N+](=O)[O-])c(N)n1 | 44 | 
CCOC(=O)Nc1cc(NC(c2ccccc2)c2ccccc2)c(N)c(N)n1 |  | IC50 (HEp-2): 0.26 µM; ILS at 200 mg/kg (L1210 [4]): 0%
CCOC(=O)Nc1cc(NC(/C(=N/O)c2ccccc2)c2ccccc2)c([N+](=O)[O-])c(N)n1 (stereo unspecified) | 45 | 
CCCCC(O)C(C)Nc1cc(NC(=O)OCC)nc(N)c1[N+](=O)[O-] (stereo unspecified) | 55 | 
CCOC(=O)Nc1cc(NC(C)C(O)Cc2ccccc2)c([N+](=O)[O-])c(N)n1 (stereo unspecified) | 53 | 
CCOC(=O)Nc1cc(N[C@@H](C)[C@H](O)c2ccccc2)c([N+](=O)[O-])c(N)n1 | 7.8 | ILS at 200 mg/kg (P388 [1]): 53%
CCOC(=O)Nc1cc(NC(C)C(O)c2ccc(O)cc2)c([N+](=O)[O-])c(N)n1 (stereo unspecified) | 12 | 
CCOC(=O)Nc1cc(NC(C)C(=O)COc2ccccc2)c([N+](=O)[O-])c(N)n1 (stereo unspecified) | 89 | 
COc1ccc(/C(=N/O)C(C)N)cc1 (stereo unspecified) | > 100 | 
CCOC(=O)Nc1cc(NN(C)C(=N)c2ccccc2)c([N+](=O)[O-])c(N)n1 | > 100 | 
CCOC(=O)Nc1cc(NCCc2ccccc2)c([N+](=O)[O-])c(N)n1 |  | IC50 [5]: > 100 µM
CCOC(=O)Nc1cc(N[C@@H](C)[C@H](O)c2ccc(O)cc2)c([N+](=O)[O-])c(N)n1 | 12 | ILS at 200 mg/kg (P388 [1]): 20%
CCOC(=O)Nc1cc(NC(C)C(O)COc2ccccc2)c(N)c(N)n1 (stereo unspecified) | 21 | 

Compound | IC50 (L1210 [2]) [µM] | other results
CCOC(=O)Nc1cc(NC(CC)C(=O)c2ccccc2)c([N+](=O)[O-])c(N)n1 (stereo unspecified) | > 100 | 
CCOC(=O)Nc1cc(N[C@@H](C)[C@H](O)c2ccc(O)cc2)c(N)c(N)n1 | 0.62 | ILS at 100 mg/kg (P388 [6]): 58%
CCOC(=O)Nc1cc(NCCc2ccccc2)c(N)c(N)n1 |  | IC50 [5]: 75 µM
CCOC(=O)Nc1cc(NC(C)C(=O)c2ccc(O)cc2)c([N+](=O)[O-])c(N)n1 (stereo unspecified) | 1.2 | ILS at 100 mg/kg (P388 [6]): 71%
CC[C@]1(O)C[C@H]2CN(CCc3c([nH]c4ccccc34)[C@@](C(=O)OC)(c3cc4c(cc3OC)N(C=O)[C@H]3[C@@](O)(C(=O)OC)[C@H](OC(C)=O)[C@]5(CC)C=CCN6CC[C@]43[C@@H]65)C2)C1 [VINCRISTINE] |  | ILS at 2 mg/kg (P388 [7]): 85%
CCOC(=O)Nc1cc(N[C@@H](C)/C(=N\O)c2ccc(O)cc2)c([N+](=O)[O-])c(N)n1 | 26 | 
CCOC(=O)Nc1cc(N[C@H](C)C(=O)c2ccccc2)c([N+](=O)[O-])c(N)n1 | 24 | ILS at 200 mg/kg (P388 [1]): 0%
CCCCC(O)C(C)Nc1cc(NC(=O)OCC)nc(N)c1N (stereo unspecified) | 18 | ILS at 200 mg/kg (P388 [1]): 10%
CCCCC(Nc1cc(NC(=O)OCC)nc(N)c1N)C(C)O (stereo unspecified) | 1.7 | ILS at 200 mg/kg (P388 [8]): 45%
CCOC(=O)Nc1cc(NC(C)C(=O)c2ccc3c(c2)OCO3)c([N+](=O)[O-])c(N)n1 (stereo unspecified) | 69 | 
CCCCC(=O)C(C)Nc1cc(NC(=O)OCC)nc(N)c1[N+](=O)[O-] (stereo unspecified) | 54 | 
CCOC(=O)Nc1cc(N[C@H](C)[C@@H](O)c2ccccc2)c(N)c(N)n1 | 5.9 | ILS at 200 mg/kg (P388 [1]): 10%
CCOC(=O)Nc1cc(NC(C)/C(=N/O)c2cccc([N+](=O)[O-])c2)c([N+](=O)[O-])c(N)n1 (stereo unspecified) | 32 | Cells in metaphase (L1210 [9]): 1%; Cells in metaphase (L1210 [10]): 2%; Cells in metaphase (L1210 [11]): 6%; ILS at 100 mg/kg (P388 [6]): 25%; Cells in metaphase (L1210 [12]): 2%; Cells in metaphase (L1210 [13]): 2%; Cells in metaphase (L1210 [14]): 4%
CCOC(=O)Nc1cc(N[C@@H](C)/C(=N/O)c2ccc(O)cc2)c([N+](=O)[O-])c(N)n1 | 6.7 | ILS at 2 mg/kg (P388 [7]): 90%
CCOC(=O)Nc1cc(NC(C)C(O)COc2ccccc2)c([N+](=O)[O-])c(N)n1 (stereo unspecified) | 55 | 
CCOC(=O)Nc1cc(N[C@H](C)[C@@H](O)c2ccc(O)cc2)c(N)c(N)n1 | 51 | ILS at 200 mg/kg (P388 [1]): 0%
CCOC(=O)Nc1cc(N[C@H](C)[C@@H](O)c2ccc(O)cc2)c([N+](=O)[O-])c(N)n1 | 23 | ILS at 200 mg/kg (P388 [1]): 0%
CCOC(=O)Nc1cc(NC(C)C(=O)Cc2ccccc2)c([N+](=O)[O-])c(N)n1 (stereo unspecified) | 10 | ILS at 200 mg/kg (P388 [1]): 10%
CCOC(=O)Nc1cc(N)c([N+](=O)[O-])c(N)n1 |  | IC50 [5]: 48 µM; ILS at 200 mg/kg (P388 [3]): 0%
